Screening data (PubChem BioAssay)
An excerpt weighted towards active compounds, which were near 4.1% of everything screened.
KCNK3 inh: human KCNK3 channel inhibition, primary screen; CHO-KCNK3 thallium flux, FluxOR fluorescence; hits give low values; 340,000 tested, 0.84% active; B-score at 10 µM;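 active = B-score under library mean minus 4 SD, starting fluorescence ratio at most library mean plus 5 SD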;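 note: more negative B-score means stronger inhibition of thallium flux through KCNK3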
Target sequence (O14649 whole entry, looked up): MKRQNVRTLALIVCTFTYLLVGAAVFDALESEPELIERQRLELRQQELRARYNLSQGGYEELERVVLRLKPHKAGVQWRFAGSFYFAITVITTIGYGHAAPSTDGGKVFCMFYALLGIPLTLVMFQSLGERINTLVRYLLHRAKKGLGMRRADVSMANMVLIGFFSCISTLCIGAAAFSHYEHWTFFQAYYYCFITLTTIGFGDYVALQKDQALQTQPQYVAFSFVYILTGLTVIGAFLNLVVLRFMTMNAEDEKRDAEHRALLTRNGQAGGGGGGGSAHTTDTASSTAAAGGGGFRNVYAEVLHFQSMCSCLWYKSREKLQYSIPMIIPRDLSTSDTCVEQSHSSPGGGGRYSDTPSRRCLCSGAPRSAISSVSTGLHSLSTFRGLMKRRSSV
KCNQ1 pot: potentiators or activators of human KCNQ1 potassium channel; P51787; CHO-K1 KCNQ1, thallium flux FluxOR fluorescence; hits give high values; B-score at 10 µM; 310,000 tested, 0.35% active;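 active = fluorescence ratio B-score, a plate-corrected score, at least three library SD, with initial intensity B-score within 5 SD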
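Assay system: CHO-K1 cells stably expressing KCNQ1; Medium: assay buffer with matched DMSO; Also added: K+/Tl+ depolarizing stimulus; Dosing: single dose; Timing: dye 90 min, compound 20 min, room temperature; Measured by: kinetic FluxOR thallium fluorescence, 10-s 1-Hz baseline, 110-s post-stimulus read; Read-out: peak-minus-minimum fluorescence over initial fluorescence, negative-control normalized, B-scored.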
hERG rescue: shields human hERG channel from block by proarrhythmic agents; Q12809; CHO-hERG, FluxOR thallium flux, dofetilide IC70 present; activation (rescue from dofetilide block), less the hit threshold, % at 10 µM; 310,000 tested, 0.51% active;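 active = activation above the mean of controls blocked by dofetilide plus 5 SD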;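 note: thallium influx through hERG after potassium depolarization seen as dye fluorescence rise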
KCC2 mod: modulators of human KCC2 chloride dependent transport. KCC2 cells, thallium flux FluoZin-2 fluorescence. Q9H2X9. 190,000 tested, 2.2% active. B-score of Tl+ flux slope (higher = more flux/activation; lower = inhibition) at 10 µM;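 active = thallium flux slope and its plate-corrected score both differing from the plate sample mean at a set confidence after two filtering rounds, in either direction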;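 note: slope of fluorescence scaled to starting intensity during 10 to 20 s after thallium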
KCNQ1 inh: inhibitors of human KCNQ1 potassium channel; CHO-K1 KCNQ1, FluxOR thallium flux fluorescence; hits give high values; B-score at 10 µM; 310,000 tested, 1.3% active; AID 2642;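 active = compounds whose thallium flux B-score, printed positive for inhibition, exceeds three library SD while starting fluorescence stays within three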;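 note: channel opened by potassium depolarization with thallium stimulus after 20 min compound exposure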
KCNK9 block: human KCNK9 channel inhibition; Q9NPC2; HEK293 KCNK9, FluxOR thallium flux fluorescence; hits give low values; B-score at 10 µM; 310,000 tested, 1.2% active; AID 488922;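 active = ratio B-score over 3 SD below the library mean, with starting fluorescence within 5 SD of its mean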;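 note: negative B-score means less thallium flux so channel inhibition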
KCC2 sec1: KCC2 (human) modulation, secondary assay; shares compounds with KCC2 mod; HEK293-KCC2, thallium flux, FluoZin2 fluorescence; hits give high values; 3,700 tested, 15% active; AID 1713; normalised thallium flux (F/F0 slope) at 10 µM;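 active = thallium flux slope above the same plate's solvent-only control mean plus 3 SD; inconclusive = the two replicate wells disagree; inactive = no significant difference from solvent-only control wells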
KCC2 bumet counter: bumetanide-insensitive thallium flux in KCC2 cells with ouabain, counter-screen; AID 1714; normalized thallium flux at 10 µM; HEK293-KCC2 + bumetanide/ouabain, thallium flux FluoZin2; hits give high values; shares compounds with KCC2 mod; 3,700 tested, 49% active;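 active = thallium entry rate above the same plate's blocked-transporter control wells by more than 3 SD; inconclusive = the two repeat wells disagree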;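 note: raw slope of fluorescence over initial fluorescence between 10 and 20 s after thallium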
KCC2 sec2: confirmation of human KCC2 transport modulators. shares compounds with KCC2 mod. HEK293-KCC2, thallium flux FluoZin2 fluorescence; actives lie on both sides; F/F0 rise rate, 10–20 s post-thallium. normalized thallium flux at 10 µM. 3,700 tested, 23% active;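 active = thallium flux slope more than 3 SD above or below the plate's solvent-only control mean, mostly below; inconclusive = the two repeat wells disagreed; inactive = no significant shift from solvent-only controls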;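 note: raw slope with 0.1% DMSO as baseline and bumetanide as block control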
HEK293 Tl flux: counter-screen for KCC2 modulators: effect in parental HEK293 cells | shares compounds with KCC2 mod | thallium flux FluoZin2, ouabain; baseline-ratio fluorescence slope, 10–20 s after thallium | thallium flux rate (normalised fluorescence) at 10 µM | 3,700 tested, 46% active | AID 1716;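 active = thallium flux rate significantly above the same plate's solvent-only control wells, beyond their mean plus 3 SD; inconclusive = the two replicate wells gave conflicting results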
KCC2 ouabain: KCC2 (human) modulation, ouabain retest; shares compounds with KCC2 mod; HEK293-KCC2, thallium flux FluoZin2 fluorescence; bidirectional: low = inhibitor, high = activator; raw Tl+ flux slope (below DMSO = inhibition, above = activation) at 10 µM; 3,700 tested, 48% active; AID 1717;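 active = thallium flux slope beyond 3 SD from same-plate DMSO control mean in most replicates, usually higher, sometimes lower; inconclusive = repeat tests gave conflicting results; inactive = no significant difference from controls in most replicates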;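 note: slope of initial-normalized fluorescence between seconds 10 and 20 after thallium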
HEK counter2: acts in parental HEK cells, second KCC2 counter-screen; shares compounds with KCC2 mod; HEK293 parental, thallium flux FluoZin-2 fluorescence slope; thallium flux slope at 10 µM; 3,700 tested, 33% active; AID 1718;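 active = thallium flux slope above the same plate's solvent-control mean plus 3 SD in both duplicate wells; inconclusive = duplicate wells that disagreed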;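 note: run without ouabain in cells lacking the KCC2 cotransporter; slope of fluorescence scaled to its starting value between 10 and 20 s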
KCNQ1 inh valid: reconfirmed blocker of the human KCNQ1 potassium channel; shares compounds with KCNQ1 inh; KCNQ1 cell line, FluxOR thallium flux fluorescence; 1,600 tested, 93% active; inhibition, % at 10 µM;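 active = primary screen active, with duplicate mean exceeding buffer control mean plus 3 SD of buffer wells, cut at about 28% in these data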;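 note: 0% = buffer control ratio and 100% = XE991 inhibitor control ratio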
CHO KCNQ1 ctr: counter-screen for KCNQ1 inhibitors: effect in parental CHO cells | 1,600 tested, 21% active | parental CHO-K1, FluxOR thallium flux fluorescence ratio; hits give low values; zero means no signal rise above baseline | shares compounds with KCNQ1 inh | fluorescence ratio (Tl flux) at 10 µM;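 active = mean of duplicate thallium-flux fluorescence ratios in parental host cells more than 5 SD below the buffer control mean, cut at about 0.38 in these data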;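 note: ratio is peak minus minimum fluorescence divided by baseline fluorescence; actives read low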
KCNQ2 inh: KCNQ1 inhibitor that also blocks rat KCNQ2 channel; shares compounds with KCNQ1 inh; KCNQ2 cells, FluxOR thallium flux fluorescence; inhibition, % at 10 µM; 1,600 tested, 71% active;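 active = mean percent inhibition of the KCNQ2 thallium signal more than 5 SD above the buffer-only control wells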;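 note: KCNQ2 expressed in CHO cells; 0% = buffer control wells and 100% = XE-991 inhibitor control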
KCNQ1 KCNE1 spec: KCNQ1 inhibitor that also blocks human KCNQ1/KCNE1 channel; shares compounds with KCNQ1 inh; KCNQ1/KCNE1 cells, FluxOR thallium flux fluorescence; inhibition, % at 10 µM; 1,600 tested, 77% active; AID 652147;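 active = mean percent inhibition of duplicate wells above the buffer-only control mean plus 3 SD of those controls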;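 note: 0% = buffer only wells and 100% = XE-991 inhibitor control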
KCNK9 inh conf: human KCNK9 inhibitor confirmation | AID 492992 | 4,900 tested, 43% active | HEK293 KCNK9 cells, FluxOR thallium flux fluorescence | inhibition, % at 10 µM | shares compounds with KCNK9 block;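 active = thallium signal inhibited by more than 5 SD of the compound-free buffer control wells, on both duplicate plates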;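 note: 0% = assay buffer control wells without compound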
Kir21 sel: mouse Kir2.1 off-target activity of KCNK9 modulators. shares compounds with KCNK9 block. Kir2.1 cells, FluxOR thallium flux fluorescence. inhibition, % at 10 µM. 4,900 tested, 4% active. AID 492993;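 active = thallium signal drop more than 5 SD beyond the mean of the no-compound control wells, seen in both duplicate plates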;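 note: signal is fluorescence rise after thallium addition divided by baseline fluorescence; plate controls were assay buffer only for no effect and full block by chlorpromazine control for full effect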
KCNK9 uninduced: second check of KCNK9 modulator effects in non-induced HEK293 cells | shares compounds with KCNK9 block | inhibition, % at 10 µM | AID 492997 | FluxOR thallium flux | 4,900 tested, 40% active;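 active = thallium signal drop beyond 5 SD of the untreated control mean, on both duplicate plates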;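 note: plate controls were buffer only IC0 wells for no effect and SID17386958 at its maximal inhibitory level for full effect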
An asterisk follows results filed as active; i = inactive; ? = inconclusive; / = no result shown; + = active, no number.

SMILES | KCNK3 inh | KCNQ1 pot | hERG rescue | KCC2 mod | KCNQ1 inh | KCNK9 block | KCC2 sec1 | KCC2 bumet counter | KCC2 sec2 | HEK293 Tl flux | KCC2 ouabain | HEK counter2 | KCNK9 inh conf | Kir21 sel | KCNK9 uninduced | others
CCOc1cc(C(=O)NCc2ccc3c(c2)OCO3)cc(OCC)c1OCC | i | i | -4 | / | i | i | / | / | / | / | / | / | / | / | /
O=C(c1ccccc1Sc1ccccc1[N+](=O)[O-])N1CCCCC1 | i | i | 4 | / | i | i | / | / | / | / | / | / | i | i | i
O=C(CSc1nnc2c(n1)[nH]c1ccc(F)cc12)OCc1ccccc1 | i | i | -14 | / | i | i | / | / | / | / | / | / | / | / | /
C=CCNc1ncnc2c1[nH]c1ccc(Cl)cc12 | i | i | -9 | 0.49 | 7* | i | / | / | / | / | / | / | / | / | / | KCNQ1 inh valid=84*;CHO KCNQ1 ctr=0.52;KCNQ2 inh=i;KCNQ1 KCNE1 spec=i
COc1ccc(S(=O)(=O)Nc2ccccc2C(=O)Nc2nc(-c3ccc(F)cc3)cs2)cc1OC | i | i | -20 | -6.2* | 9* | i | 0.006* | 0.0057 | 0.03 | ? | 0.012* | 0.01 | / | / | / | KCNQ1 inh valid=166*;CHO KCNQ1 ctr=0.32*;KCNQ2 inh=89%*;KCNQ1 KCNE1 spec=+
O=C(Nc1ccc(F)cc1)Nc1nnc(COc2ccccc2F)s1 | i | i | -11 | 1.4 | i | i | / | / | / | / | / | / | / | / | /
Brc1ccc(CSc2nnc(-c3ccccn3)n2Cc2ccco2)cc1 | i | i | -16 | / | i | -16* | 0.0081 | ? | ? | 0.0045* | ? | 0.0073* | 44%* | i | 41%*
O=S(=O)(NC1CCCC1)c1cccc(S(=O)(=O)N2CCC(n3nnc4ccccc43)CC2)c1 | i | i | -12 | / | i | i | 0.018 | 0.0048 | ? | 0.0067 | 0.013 | 0.01 | / | / | /
